Results taken from ChEMBL document CHEMBL1157465, “Design, synthesis, and biological evaluation of novel 3-aryl-4-(1H-indole-3yl)-1,5-dihydro-2H-pyrrole-2-ones as vascular endothelial growth factor receptor (VEGF-R) inhibitors” (J Med Chem, 2008).

Tests used:
[1] = target: Cyclin-dependent kinase 2 (Homo sapiens, UniProt P24941); assay: Inhibition of human recombinant CDK2/cyclin A
Summary of the method: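 Human kinases expressed in Sf9 cells by baculovirus as GST or His fusions and affinity purified. Radiometric 33PanQinase assay: 60 mM HEPES-NaOH pH 7.5, 3 mM MgCl2, 3 mM MnCl2, 3 µM orthovanadate, 1.2 mM DTT, 1 µM [γ-33P]ATP, 50-400 ng enzyme, 1% DMSO; 30 °C, 80 min. Substrates: B-Raf-VE, MEK1 KM; CDK2/CycA, histone H1; CK2-A1, casein; COT, autophosphorylation. IC50 from 10 concentrations; 33Pi incorporation by scintillation.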

[2] = target: Ephrin type-B receptor 4 (Homo sapiens, UniProt P54760); assay: Inhibition of human recombinant EPHB4
Sequence of Ephrin type-B receptor 4 (P54760 whole entry, the tested form may be a part): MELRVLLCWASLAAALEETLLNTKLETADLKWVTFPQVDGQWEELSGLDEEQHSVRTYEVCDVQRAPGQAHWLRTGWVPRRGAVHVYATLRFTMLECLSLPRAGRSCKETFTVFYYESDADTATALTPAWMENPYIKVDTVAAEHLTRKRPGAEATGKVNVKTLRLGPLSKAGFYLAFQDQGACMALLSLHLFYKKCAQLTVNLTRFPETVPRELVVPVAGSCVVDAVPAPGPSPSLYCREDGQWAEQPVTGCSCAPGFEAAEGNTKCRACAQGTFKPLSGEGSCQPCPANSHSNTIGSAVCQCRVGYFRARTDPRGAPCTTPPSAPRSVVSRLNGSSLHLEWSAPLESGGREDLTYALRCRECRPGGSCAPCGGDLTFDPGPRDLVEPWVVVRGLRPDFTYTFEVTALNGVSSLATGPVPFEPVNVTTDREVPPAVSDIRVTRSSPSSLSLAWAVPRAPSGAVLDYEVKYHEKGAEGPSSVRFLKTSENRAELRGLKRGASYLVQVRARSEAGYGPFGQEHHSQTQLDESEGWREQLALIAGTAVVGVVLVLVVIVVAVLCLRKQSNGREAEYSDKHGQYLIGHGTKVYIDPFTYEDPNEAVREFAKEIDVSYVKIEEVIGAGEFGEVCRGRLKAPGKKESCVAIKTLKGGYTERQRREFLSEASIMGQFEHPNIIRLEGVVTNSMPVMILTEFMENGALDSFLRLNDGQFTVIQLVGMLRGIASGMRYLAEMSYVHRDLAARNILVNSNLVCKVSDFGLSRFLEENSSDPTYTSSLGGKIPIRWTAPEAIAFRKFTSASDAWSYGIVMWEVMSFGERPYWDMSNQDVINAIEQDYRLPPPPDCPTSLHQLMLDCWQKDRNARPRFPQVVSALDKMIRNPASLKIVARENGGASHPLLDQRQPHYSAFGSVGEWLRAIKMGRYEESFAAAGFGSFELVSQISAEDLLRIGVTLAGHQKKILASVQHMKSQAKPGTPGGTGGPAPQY
Summary of the method: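 Recombinant human tyrosine kinases (EPHB4, TIE2, VEGF-R2, VEGF-R3), expressed in Sf9 insect cells as GST- or His-fusions, with poly(Glu,Tyr) 4:1 as substrate. Conditions: 1 µM [γ-33P]ATP, pH 7.5 HEPES buffer with Mg/Mn, DTT and vanadate, 30 °C for 80 min, 1% DMSO. Ten concentrations were tested and IC50 came from scintillation counting of incorporated 33P.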

[3] = target: Receptor tyrosine-protein kinase erbB-2 (Homo sapiens, UniProt P04626); assay: Inhibition of human recombinant ERBB2
Sequence of Receptor tyrosine-protein kinase erbB-2 (P04626 whole entry, the tested form may be a part): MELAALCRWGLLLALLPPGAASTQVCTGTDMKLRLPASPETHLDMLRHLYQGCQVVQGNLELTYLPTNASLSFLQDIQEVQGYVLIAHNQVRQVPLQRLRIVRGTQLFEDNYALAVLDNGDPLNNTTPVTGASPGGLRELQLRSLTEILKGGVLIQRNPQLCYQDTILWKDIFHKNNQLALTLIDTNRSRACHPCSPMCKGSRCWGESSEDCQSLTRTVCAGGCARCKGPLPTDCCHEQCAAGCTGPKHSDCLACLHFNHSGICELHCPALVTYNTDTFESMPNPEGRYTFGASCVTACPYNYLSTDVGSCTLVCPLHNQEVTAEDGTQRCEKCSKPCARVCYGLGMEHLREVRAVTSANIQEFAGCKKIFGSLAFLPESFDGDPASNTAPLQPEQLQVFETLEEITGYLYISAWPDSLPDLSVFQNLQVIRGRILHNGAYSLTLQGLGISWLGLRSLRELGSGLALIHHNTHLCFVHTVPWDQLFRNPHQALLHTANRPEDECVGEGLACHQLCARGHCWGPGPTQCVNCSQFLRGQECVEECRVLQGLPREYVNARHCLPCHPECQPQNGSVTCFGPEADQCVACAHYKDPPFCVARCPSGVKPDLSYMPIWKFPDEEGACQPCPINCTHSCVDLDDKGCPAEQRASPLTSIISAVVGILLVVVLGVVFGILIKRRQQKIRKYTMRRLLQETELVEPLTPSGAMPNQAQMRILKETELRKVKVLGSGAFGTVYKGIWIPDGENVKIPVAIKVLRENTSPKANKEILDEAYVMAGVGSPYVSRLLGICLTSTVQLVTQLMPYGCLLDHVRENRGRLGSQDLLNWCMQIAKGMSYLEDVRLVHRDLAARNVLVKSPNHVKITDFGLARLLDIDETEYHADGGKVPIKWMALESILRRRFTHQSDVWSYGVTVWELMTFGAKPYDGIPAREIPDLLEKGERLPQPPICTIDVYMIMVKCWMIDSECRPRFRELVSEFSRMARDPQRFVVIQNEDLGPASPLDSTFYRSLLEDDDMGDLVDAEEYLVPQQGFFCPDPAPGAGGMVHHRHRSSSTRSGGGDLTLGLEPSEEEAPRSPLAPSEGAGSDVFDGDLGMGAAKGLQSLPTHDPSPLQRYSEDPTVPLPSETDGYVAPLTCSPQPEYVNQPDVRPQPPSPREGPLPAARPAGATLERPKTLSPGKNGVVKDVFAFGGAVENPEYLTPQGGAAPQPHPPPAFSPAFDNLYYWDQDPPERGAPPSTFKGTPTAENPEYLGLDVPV
Summary of the method: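 Human kinases expressed in Sf9 cells via baculovirus as GST or His fusions and affinity purified. 33PanQinase assay in 60 mM HEPES-NaOH pH 7.5, 3 mM MgCl2, 3 mM MnCl2, 3 µM orthovanadate, 1.2 mM DTT, 1 µM [γ-33P]ATP, 1% DMSO; 30 °C, 80 min. Substrates: poly(Glu,Tyr) 4:1 for ERBB2, IGF1-R and SRC; poly(Ala,Glu,Lys,Tyr) 6:2:5:1 for FLT3. IC50 from 10 concentrations by scintillation counting.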

[4] = target: Hepatocyte growth factor receptor (Homo sapiens, UniProt P08581); assay: Inhibition of human recombinant MET
Sequence of Hepatocyte growth factor receptor (P08581 whole entry): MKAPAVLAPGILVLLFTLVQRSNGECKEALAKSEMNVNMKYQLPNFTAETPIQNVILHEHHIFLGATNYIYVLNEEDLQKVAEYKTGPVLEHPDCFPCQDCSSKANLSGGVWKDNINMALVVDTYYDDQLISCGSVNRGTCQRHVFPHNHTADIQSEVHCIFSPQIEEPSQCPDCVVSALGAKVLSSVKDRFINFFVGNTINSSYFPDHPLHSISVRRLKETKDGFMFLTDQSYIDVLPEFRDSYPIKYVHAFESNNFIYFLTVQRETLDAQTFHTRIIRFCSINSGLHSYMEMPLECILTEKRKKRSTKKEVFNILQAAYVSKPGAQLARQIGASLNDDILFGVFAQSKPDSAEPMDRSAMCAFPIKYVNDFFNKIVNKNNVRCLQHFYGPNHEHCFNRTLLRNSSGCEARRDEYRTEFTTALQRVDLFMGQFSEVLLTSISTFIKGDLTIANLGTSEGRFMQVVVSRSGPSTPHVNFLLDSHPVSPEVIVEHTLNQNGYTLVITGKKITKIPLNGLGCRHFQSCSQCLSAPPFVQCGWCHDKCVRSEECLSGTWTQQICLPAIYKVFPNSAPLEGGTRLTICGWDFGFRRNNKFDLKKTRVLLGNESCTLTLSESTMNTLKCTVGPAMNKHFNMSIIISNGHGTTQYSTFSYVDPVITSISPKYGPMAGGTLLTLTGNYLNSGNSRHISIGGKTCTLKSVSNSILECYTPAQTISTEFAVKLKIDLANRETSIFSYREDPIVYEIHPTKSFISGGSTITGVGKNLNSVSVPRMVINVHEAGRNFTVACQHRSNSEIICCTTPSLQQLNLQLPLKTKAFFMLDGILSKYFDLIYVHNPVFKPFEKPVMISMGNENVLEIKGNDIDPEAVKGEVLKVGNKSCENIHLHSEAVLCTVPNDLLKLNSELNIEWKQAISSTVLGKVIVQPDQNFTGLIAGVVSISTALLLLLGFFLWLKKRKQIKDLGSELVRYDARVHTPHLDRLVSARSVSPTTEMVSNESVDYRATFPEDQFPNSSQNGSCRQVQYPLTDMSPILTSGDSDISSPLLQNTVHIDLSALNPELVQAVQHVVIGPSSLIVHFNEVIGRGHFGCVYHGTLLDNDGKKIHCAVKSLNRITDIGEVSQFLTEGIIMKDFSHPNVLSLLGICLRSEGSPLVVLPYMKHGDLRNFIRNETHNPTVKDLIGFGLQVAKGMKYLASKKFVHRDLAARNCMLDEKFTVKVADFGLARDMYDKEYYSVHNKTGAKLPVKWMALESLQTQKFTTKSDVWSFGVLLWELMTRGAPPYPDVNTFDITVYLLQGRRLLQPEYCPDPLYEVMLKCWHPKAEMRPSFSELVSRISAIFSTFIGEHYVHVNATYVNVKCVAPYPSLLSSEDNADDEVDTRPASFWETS

[5] = species: Homo sapiens; assay: Induction of apoptosis in HDMEC assessed as cleaved caspase 3 at 1.3 uM after 24 hrs; format: functional
Summary of the method: (§1)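 HDMEC incubated 24 h with compound. Adherent cells and supernatant harvested together, stained with an antibody to cleaved caspase-3, and analysed by FACS as percent apoptotic cells. Three independent repeats.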

[6] = species: Homo sapiens; assay: Induction of apoptosis in HDMEC assessed as cleaved caspase 3 at 2.6 uM after 24 hrs; format: functional; summary of the method: as §1

SMILES	IC50 [1] [µM]	IC50 [2] [µM]	IC50 [3] [µM]	IC50 [4] [µM]	Activity [5] [%]	Activity [6] [%]
COc1cc(C2=C(c3cn(COC(C)(C)C)c4ccccc34)CNC2=O)cc(OC)c1OC	23	20	25	29		
COc1cc(C2=C(c3cn(C)c4ccccc34)C(=O)NC2)cc(OC)c1OC	42					
COc1cc(C2=C(c3c[nH]c4ccccc34)CNC2=O)cc(OC)c1OC					25	42.1
